According to ChEMBL document CHEMBL4406825, “Design, synthesis and preliminary bioactivity evaluations of 8-hydroxyquinoline derivatives as matrix metalloproteinase (MMP) inhibitors” (Eur J Med Chem, 2019):
Activity calls are given as the source filed them. No cut-off for these calls is given here.

Columns and labels:
[1] = biological target: T1, 72 kDa type IV collagenase (Homo sapiens, UniProt P08253); assay: Inhibition of recombinant human MMP2 at 10 uM using thiopeptide as substrate preincubated for 30 mins followed by substrate addition and measured every min for 20 mins by colorimetric assay relative to control
In short: (§1)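 Colorimetric kit assay: human recombinant enzyme plus inhibitor in assay buffer for 30 min at 37 °C, then chromogenic MMP substrate added; A412 recorded each minute over 20 min. Enzyme-free blanks and inhibitor-free controls included.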
Target sequence in this assay (P08253 110-660 limits assumed): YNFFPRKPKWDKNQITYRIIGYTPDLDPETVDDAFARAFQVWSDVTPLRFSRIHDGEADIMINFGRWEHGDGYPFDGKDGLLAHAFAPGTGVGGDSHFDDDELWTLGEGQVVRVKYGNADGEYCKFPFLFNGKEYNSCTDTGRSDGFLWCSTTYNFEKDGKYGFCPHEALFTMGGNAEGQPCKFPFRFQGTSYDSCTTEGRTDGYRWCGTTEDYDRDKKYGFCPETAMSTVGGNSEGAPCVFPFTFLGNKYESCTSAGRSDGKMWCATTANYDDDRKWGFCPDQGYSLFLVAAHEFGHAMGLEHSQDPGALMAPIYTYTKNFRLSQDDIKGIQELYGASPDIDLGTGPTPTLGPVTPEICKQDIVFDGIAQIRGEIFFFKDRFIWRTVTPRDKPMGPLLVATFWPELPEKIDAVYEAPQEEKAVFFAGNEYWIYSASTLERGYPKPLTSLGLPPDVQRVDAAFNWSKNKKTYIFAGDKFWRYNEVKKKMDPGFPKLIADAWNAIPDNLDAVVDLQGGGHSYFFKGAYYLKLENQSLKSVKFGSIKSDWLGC

[2] = biological target: T2, Matrix metalloproteinase-9 (Homo sapiens, UniProt P14780); assay: Inhibition of recombinant human MMP9 using thiopeptide as substrate preincubated for 30 mins followed by substrate addition and measured every min for 20 mins by colorimetric assay
T2 sequence (P14780 whole entry): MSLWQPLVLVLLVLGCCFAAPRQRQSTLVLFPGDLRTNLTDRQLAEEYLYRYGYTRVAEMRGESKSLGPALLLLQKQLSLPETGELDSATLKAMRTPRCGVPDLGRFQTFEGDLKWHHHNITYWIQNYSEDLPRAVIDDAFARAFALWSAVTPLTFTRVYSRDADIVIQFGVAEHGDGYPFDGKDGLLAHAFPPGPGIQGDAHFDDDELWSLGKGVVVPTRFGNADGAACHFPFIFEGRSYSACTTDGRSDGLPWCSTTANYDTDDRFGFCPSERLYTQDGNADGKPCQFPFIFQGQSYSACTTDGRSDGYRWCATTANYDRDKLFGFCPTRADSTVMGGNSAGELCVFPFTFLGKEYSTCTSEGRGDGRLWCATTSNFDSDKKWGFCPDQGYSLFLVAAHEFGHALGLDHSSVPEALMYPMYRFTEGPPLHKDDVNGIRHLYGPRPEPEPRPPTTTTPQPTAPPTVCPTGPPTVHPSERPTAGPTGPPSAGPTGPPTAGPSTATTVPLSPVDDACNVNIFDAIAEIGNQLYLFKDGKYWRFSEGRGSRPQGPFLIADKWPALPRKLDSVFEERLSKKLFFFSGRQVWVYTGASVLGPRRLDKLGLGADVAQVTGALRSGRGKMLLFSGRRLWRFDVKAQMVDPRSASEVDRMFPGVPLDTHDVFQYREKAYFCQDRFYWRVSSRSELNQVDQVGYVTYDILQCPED

[3] = biological target: T1, 72 kDa type IV collagenase; assay: Inhibition of recombinant human MMP2 using thiopeptide as substrate preincubated for 30 mins followed by substrate addition and measured every mins for 20 min by colorimetric assay
Target sequence in this assay (P08253 whole entry): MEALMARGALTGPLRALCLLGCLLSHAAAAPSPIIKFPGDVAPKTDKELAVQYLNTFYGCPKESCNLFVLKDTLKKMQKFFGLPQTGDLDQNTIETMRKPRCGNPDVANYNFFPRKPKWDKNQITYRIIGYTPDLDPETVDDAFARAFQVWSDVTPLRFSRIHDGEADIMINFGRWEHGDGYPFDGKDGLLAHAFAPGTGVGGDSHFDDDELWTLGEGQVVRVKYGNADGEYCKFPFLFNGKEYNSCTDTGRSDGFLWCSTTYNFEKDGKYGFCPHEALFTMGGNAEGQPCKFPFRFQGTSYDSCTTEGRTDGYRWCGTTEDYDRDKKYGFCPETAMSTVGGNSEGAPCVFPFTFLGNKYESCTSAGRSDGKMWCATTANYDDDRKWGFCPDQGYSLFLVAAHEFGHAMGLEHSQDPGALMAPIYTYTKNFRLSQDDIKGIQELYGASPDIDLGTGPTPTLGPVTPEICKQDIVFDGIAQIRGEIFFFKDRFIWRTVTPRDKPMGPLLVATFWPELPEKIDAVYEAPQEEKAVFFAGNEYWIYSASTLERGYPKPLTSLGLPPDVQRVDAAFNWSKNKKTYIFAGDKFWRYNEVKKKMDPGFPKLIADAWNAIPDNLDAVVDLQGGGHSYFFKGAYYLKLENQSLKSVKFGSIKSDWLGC

[4] = biological target: T2, Matrix metalloproteinase-9; assay: Inhibition of recombinant human MMP9 at 10 uM using thiopeptide as substrate preincubated for 30 mins followed by substrate addition and measured every min for 20 mins by colorimetric assay relative to control; in short: as §1
A549 [5] = assay: Induction of apoptosis in human A549 cells assessed as necrotic cells at 1 uM incubated for 48 hrs by annexin V FITC and propidium iodide based flow cytometry (reference value: 0.02 %); assay type: functional
In short: (§2)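 A549 cells (1×10^5 cells/mL) treated 48 h at 0, 1, 5 or 10 µM; harvested, washed in cold PBS, resuspended in binding buffer with annexin V-FITC and PI, 15 min at room temperature in the dark, then analysed by flow cytometry.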

KG-1 = assay: Antiproliferative activity against human KG1 cells assessed as reduction in cell viability incubated for 48 hrs by MTT assay; assay type: functional, cell-based; settings: KG-1, 48 h
In short: (§3)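 Cells grown in RPMI1640 with 10% FBS at 37°C, 5% CO2; seeded at 4000-5000 cells/well for 8 h, then exposed to a range of compound concentrations for 48 h. MTT added for 4 h, formazan dissolved in DMSO, absorbance at 570 nm; IC50 calculated from inhibition ratios.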

A549 [6] = assay: Antiproliferative activity against human A549 cells assessed as reduction in cell viability incubated for 48 hrs by MTT assay; assay type: functional, cell-based; settings: A549, 48 h; in short: as §3
A549 [7] = assay: Induction of apoptosis in human A549 cells assessed as late apoptotic cells at 10 uM incubated for 48 hrs by annexin V FITC and propidium iodide based flow cytometry (reference value: 3.11 %); assay type: functional; in short: as §2
A549 [8] = assay: Induction of apoptosis in human A549 cells assessed as necrotic cells at 10 uM incubated for 48 hrs by annexin V FITC and propidium iodide based flow cytometry (reference value: 0.02 %); assay type: functional; in short: as §2
HUVEC [9] = assay: Antiangiogenic activity in HUVEC assessed as inhibition of tuber formation at 10 uM incubated for 24 hrs by matrigel-based inverted microscopy; assay type: functional, cell-based; settings: Homo sapiens
In short: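 HUVEC treated with compound for 24 h in serum-free RPMI1640, harvested and layered onto undiluted matrigel polymerized 2 h at 37°C; after 6 h cell organization examined by inverted microscope, with mesh number counted as the angiogenesis read-out. Tested at 10 µM.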

A549 [10] = assay: Induction of apoptosis in human A549 cells assessed as viable cells at 1 uM incubated for 48 hrs by annexin V FITC and propidium iodide based flow cytometry (reference value: 94.7 %); assay type: functional; settings: A549, 48 h, read-out: Activity; in short: as §2
A549 [11] = assay: Induction of apoptosis in human A549 cells assessed as early apoptotic cells at 5 uM incubated for 48 hrs by annexin V FITC and propidium iodide based flow cytometry (reference value: 2.15 %); assay type: functional; in short: as §2
A549 [12] = assay: Induction of apoptosis in human A549 cells assessed as viable cells at 10 uM incubated for 48 hrs by annexin V FITC and propidium iodide based flow cytometry (reference value: 94.7 %); assay type: functional; settings: A549, 48 h, read-out: Activity; in short: as §2
HL-60 = assay: Antiproliferative activity against human HL60 cells assessed as reduction in cell viability incubated for 48 hrs by MTT assay; assay type: functional, cell-based; settings: HL-60, 48 h; in short: as §3
A549 [13] = assay: Induction of apoptosis in human A549 cells assessed as viable cells at 5 uM incubated for 48 hrs by annexin V FITC and propidium iodide based flow cytometry (reference value: 94.7 %); assay type: functional; settings: A549, 48 h, read-out: Activity; in short: as §2
HUVEC [14] = assay: Cytotoxicity against HUVEC assessed as reduction in cell viability incubated for 48 hrs by MTT assay; assay type: cell-based; settings: Homo sapiens; in short: as §3
A549 [15] = assay: Inhibition of cell migration in human A549 cells at 1 to 10 uM incubated for 24 hrs by crystal violet staining based transwell migration assay; assay type: functional
In short: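 A549 cells pretreated 24 h with compound (1, 5, 10 µM), harvested into serum-free RPMI1640; 30,000 cells placed in upper transwell chamber, lower chamber RPMI1640 + 10% FBS as chemoattractant. Migration 24 h at 37°C, 5% CO2; cells fixed MeOH/acetic acid (3:1), upper side wiped, underside stained 0.1% crystal violet and counted. Three repeats, mean ± SEM.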

MCF7 = assay: Antiproliferative activity against human MCF7 cells assessed as reduction in cell viability incubated for 48 hrs by MTT assay; assay type: functional, cell-based; settings: MCF7, 48 h; in short: as §3
A549 [16] = assay: Induction of apoptosis in human A549 cells assessed as late apoptotic cells at 1 uM incubated for 48 hrs by annexin V FITC and propidium iodide based flow cytometry (reference value: 3.11 %); assay type: functional; in short: as §2
PC-3 = assay: Antiproliferative activity against human PC3 cells assessed as reduction in cell viability incubated for 48 hrs by MTT assay; assay type: functional, cell-based; settings: PC-3, 48 h; in short: as §3
A549 [17] = assay: Induction of apoptosis in human A549 cells assessed as necrotic cells at 5 uM incubated for 48 hrs by annexin V FITC and propidium iodide based flow cytometry (reference value: 0.02 %); assay type: functional; in short: as §2
A549 [18] = assay: Induction of apoptosis in human A549 cells assessed as early apoptotic cells at 1 uM incubated for 48 hrs by annexin V FITC and propidium iodide based flow cytometry (reference value: 2.15 %); assay type: functional; in short: as §2
A549 [19] = assay: Induction of apoptosis in human A549 cells assessed as early apoptotic cells at 10 uM incubated for 48 hrs by annexin V FITC and propidium iodide based flow cytometry (reference value: 2.15 %); assay type: functional; in short: as §2
K562 = assay: Antiproliferative activity against human K562 cells assessed as reduction in cell viability incubated for 48 hrs by MTT assay; assay type: functional, cell-based; settings: K562, 48 h; in short: as §3
A549 [20] = assay: Induction of apoptosis in human A549 cells assessed as late apoptotic cells at 5 uM incubated for 48 hrs by annexin V FITC and propidium iodide based flow cytometry (reference value: 3.11 %); assay type: functional; in short: as §2
A549 [21] = assay: Inhibition of cell invasion in human A549 cells at 1 to 10 uM incubated for 24 hrs by crystal violet staining based matrigel migration assay; assay type: functional
In short: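 As the migration setup but membrane precoated with matrigel (1:10 diluted) for 2 h at 37°C: A549 pretreated 24 h at 1, 5, 10 µM, 30,000 cells in serum-free medium above, 10% FBS below, 24 h, then fixing, 0.1% crystal violet staining and counting. Three repeats, mean ± SEM.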

Compound	inhibition [1] [%]	IC50 [2] [µM]	IC50 [3] [µM]	inhibition [4] [%]	IC50 (A549 [6]) [µM]	IC50 (HL-60) [µM]	IC50 (MCF7) [µM]	IC50 (PC-3) [µM]	IC50 (K562) [µM]	IC50 (KG-1) [µM]	IC50 (HUVEC [14]) [µM]	further results
Cc1[nH]c2ccccc2c1CCNC(=O)CNCc1cc(Cl)c2cccnc2c1O	59.5	> 10	8.8	35.2	–	–	–	–	–	–	–	–
CN(CCC(=O)Nc1ccc(O)c2ncccc12)c1ccccc1	–	> 10	> 10	–	–	–	–	–	–	–	–	–
O=S(=O)(Nc1ccc(O)c2ncccc12)c1ccc(F)cc1	–	11	8.8	–	51	4.6	42	18	3.6	4.6	> 50	Activity (A549 [5]): 0.032%; Activity (A549 [7]): 6.57%; Activity (A549 [8]): 0.11%; inhibition (HUVEC [9]): Active; viability at 1 µM (A549 [10]): 79.5%; Activity (A549 [11]): 19.8%; viability at 10 µM (A549 [12]): 73.1%; viability at 5 µM (A549 [13]): 74.6%; inhibition (A549 [15]): Active; Activity (A549 [16]): 6.11%; Activity (A549 [17]): 0.017%; Activity (A549 [18]): 14.4%; Activity (A549 [19]): 20.2%; Activity (A549 [20]): 5.49%
Cc1nc2ccccc2n1CCCC(=O)Nc1ccc(O)c2ncccc12	46.9	> 10	> 10	–	–	–	–	–	–	–	–	–
O=C(CCCN1C(=O)c2ccccc2S1(=O)=O)Nc1ccc(O)c2ncccc12	50.1	> 10	> 10	–	–	–	–	–	–	–	–	–
O=C(CNCc1ccc(O)c2ncccc12)Nc1ccccc1	–	> 10	> 10	42.9	–	–	–	–	–	–	–	–
O=C(CCCCCNCc1ccc(O)c2ncccc12)Nc1ccccc1	56	6	8.8	55	–	–	–	–	–	–	–	–
O=C(CCNCc1ccc(O)c2ncccc12)Nc1ccccc1	–	> 10	> 10	9.8	–	–	–	–	–	–	–	–
Cc1nc2ccccc2n1CCCCCC(=O)Nc1ccc(O)c2ncccc12	38.9	> 10	> 10	–	–	–	–	–	–	–	–	–

Now those with a lower IC50 [2], led by results:

inhibition [1] [%]	IC50 [2] [µM]	IC50 [3] [µM]	inhibition [4] [%]	IC50 (A549 [6]) [µM]	IC50 (HL-60) [µM]	IC50 (MCF7) [µM]	IC50 (PC-3) [µM]	IC50 (K562) [µM]	Compound	IC50 (KG-1) [µM]	IC50 (HUVEC [14]) [µM]	further results
67.8	3.1	7.6	100	–	–	–	–	–	Cc1[nH]c2ccccc2c1CCNC(=O)CCCCNCc1cc(Cl)c2cccnc2c1O	–	–	–
100	1.7	3.6	77.1	> 25	2.6	12	> 25	4.2	Cc1[nH]c2ccccc2c1CCNC(=O)CCCCCNCc1cc(Cl)c2cccnc2c1O	4.7	> 50	–
–	0.0088	0.0091	–	96	29	187	52	143	COc1ccc(S(=O)(=O)N(CC(=O)NO)CC(C)C)cc1	52	> 250	inhibition (A549 [21]): Active
61	5.3	8.8	67.8	–	–	–	–	–	Cc1[nH]c2ccccc2c1CCNC(=O)CCCCNCc1ccc(O)c2ncccc12	–	–	–
95.8	2.1	3.2	78.8	7.4	> 5	13	10	2.9	O=C(CNCc1cc(Cl)c2cccnc2c1O)Nc1ccccc1	2.3	> 50	–
100	3.6	3	99.9	13	1.9	7.4	8.4	2.9	O=C(CCCCNCc1cc(Cl)c2cccnc2c1O)Nc1ccccc1	1.6	> 50	–
